Columns and labels:
Details in all cases: Cricetulus griseus
V79 [1] = assay: Glutathione peroxidase activity in V79 cells at 100 uM expressed as fold induction of GPx activity to control value; format: cell-based
Procedure, shortened: (§1)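 V79 cells (5.0×10^5 per flask) adhered overnight, then exposed 48 h to compound in complete medium (pH 7–7.5), followed by 24 h in fresh medium. Cells were sonicated in Tris-HCl (50 mM, pH 7.5, EDTA, 2-mercaptoethanol) and centrifuged. Supernatant GPx was read as NADPH loss at 340 nm over 3 min with tert-butyl hydroperoxide, normalised to Bradford protein (N = 9), and given as fold over untreated control.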

V79 [2] = assay: Cytotoxicity activity against V79 cells; format: functional, cell-based
Procedure, shortened: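 V79 cells kept in D-MEM with 10% Fetal Clone I serum at 37 °C, 5% CO2, then seeded in 96-well plates and allowed to adhere overnight. Exposed 2 days to compound (0–3000 µM, pH 7–7.5, in complete medium). Viability read by MTS (2 h, 490 nm), expressed as percent of untreated control. IC50 taken by regression of viability vs concentration.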

V79 [3] = assay: Glutathione peroxidase activity in V79 cells at 20 uM expressed as fold induction of GPx activity to control value; format: cell-based; procedure, shortened: as §1

Compound: C[Se]CC[C@H](N)C(=O)O [SELENOMETHIONINE]
- Fold induction (V79 [1]): 1.8
- IC50 (V79 [2]): 267 µM

Compound: O=[Se](O)O [SODIUM SELENITE]
- IC50 (V79 [2]): 17 µM

Compound: O=C(O)[C@@H]1C[Se]CN1
- Fold induction (V79 [1]): 5.9
- IC50 (V79 [2]): 317 µM

Compound: C[Se]C[C@H](N)C(=O)O [METHYLSELENOCYSTEINE]
- Fold induction (V79 [1]): 1.5
- IC50 (V79 [2]): 472 µM

Compound: CC1N[C@@H](C(=O)O)C[Se]1 (some centres undefined)
- Fold induction (V79 [1]): 1.3
- IC50 (V79 [2]): 160 µM

Compound: O=C1N[C@H](C(=O)O)C[Se]1
- Fold induction (V79 [1]): 4.6
- IC50 (V79 [2]): 451 µM

Compound: O=C1N[C@@H](C(=O)O)C[Se]1
- Fold induction (V79 [1]): 1.4
- IC50 (V79 [2]): > 3000 µM

Compound: O=[Se](=O)(O)O [SODIUM SELENATE]
- Fold induction (V79 [1]): 1.9
- IC50 (V79 [2]): 292 µM

Compound: N#C[Se]Cc1ccc(C[Se]C#N)cc1
- IC50 (V79 [2]): 12 µM
- Fold induction (V79 [3]): 1.5

Compound: CC1N[C@H](C(=O)O)C[Se]1 (some centres undefined)
- Fold induction (V79 [1]): 2.1
- IC50 (V79 [2]): 79 µM

From ChEMBL document CHEMBL1145854, “Characteristics of selenazolidine prodrugs of selenocysteine: toxicity and glutathione peroxidase induction in V79 cells” (J Med Chem, 2003)
